Activity calls are given as the source filed them. No cut-off for these calls is given here.
How the values were obtained:
[1] = target: T1, Protein farnesyltransferase (Homo sapiens, UniProt P49354+P49356); assay: Inhibition of [3H]FPP incorporation into biotinylated laminB peptide by farnesyl transferase; format: protein-complex assay
In short: (§1)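 Isolated FPT enzyme assay measuring incorporation of [3H]-farnesylpyrophosphate into biotinylated laminB peptide. IC50 is the concentration giving 50% reduction of incorporation. Some entries are given as percent inhibition at a single concentration.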

NIH3T3 [2] = assay: T24H-ras-transformed NIH3T3 cell proliferation; format: functional, cell-based, Mus musculus
[3] = target: T1, Protein farnesyltransferase; assay: Inhibition of [3H]FPP incorporation into biotinylated laminB peptide by farnesyl transferase 0.1 uM; format: protein-complex assay; in short: as §1
NIH3T3 [4] = assay: In vivo inhibition of T24H-ras NIH3T3 tumor growth in mice (Not significant); format: functional, organism-based; settings: Mus musculus
[5] = target: T1, Protein farnesyltransferase; assay: Inhibition of [3H]FPP incorporation into biotinylated laminB peptide by farnesyl transferase at 0.1 uM; format: protein-complex assay; in short: as §1
[6] = target: T2, Geranylgeranyl transferase type I (Homo sapiens, UniProt P49354+P53609); assay: Inhibition of Geranylgeranylprotein transferase-I catalyzed incorporation of [3H]GGPP into biotinYRASNRSCAIL peptide; format: protein-complex assay
[7] = target: T2, Geranylgeranyl transferase type I; assay: Inhibition of Geranylgeranylprotein transferase-I catalyzed incorporation of [3H]GGPP into biotinYRASNRSCAIL peptide at 10 uM; format: protein-complex assay
NIH3T3 [8] = assay: (§2) In vivo inhibition of T24H-ras NIH3T3 tumor growth in mice; format: functional, Mus musculus
Homo sapiens = organism: Homo sapiens; assay: Compound tested for metabolism and expressed as percentage of parent drug remaining after 120 min incubation with human liver microsomes.; format: functional, organism-based
NIH3T3 [9] = assay: as §2; format: functional, Mus musculus; remark: listed apart in the source
In short: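 Mice were inoculated with T24 NIH 3T3 cells. Dosing at 25 mg/kg was oral, once daily, starting 2 days after tumour inoculation. Tumour growth was assessed 17 days after administration and is reported as percentage inhibition of tumour weight.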

Compound	IC50 [1] [nM]	IC50 (NIH3T3 [2]; Mus musculus, NIH3T3) [nM]	IC50 (NIH3T3 [2]; nih3t3) [nM]	further results
Cn1cncc1C(N)(c1ccc(Cl)cc1)c1ccc2c(c1)c(-c1cccc(Cl)c1)nc1nccn12 (stereo unspecified)	5	88	–	–
Cn1cncc1C(N)(c1ccc(Cl)cc1)c1ccc2c(c1)c(-c1cccc(Cl)c1)nc1nncn12 (stereo unspecified)	3	186	–	–
Cn1cncc1C(N)(c1ccc(Cl)cc1)c1ccc2c(c1)c(-c1cccc(Cl)c1)cc1nccn12 (stereo unspecified)	7	28	–	–
Cn1cncc1C(N)(c1ccc(Cl)cc1)c1ccc2c(c1)c(-c1cccc(Cl)c1)cc1nnc(-c3ccccc3)n12 (stereo unspecified)	–	304	–	inhibition [3]: 60%
Cc1nnc2cc(-c3cccc(Cl)c3)c3cc(C(N)(c4ccc(Cl)cc4)c4cncn4C)ccc3n12 (stereo unspecified)	1.5	17.5	–	inhibition (NIH3T3 [4]): inactive
Cn1cncc1C(N)(c1ccc(Cl)cc1)c1ccc2c(c1)c(-c1cccc(Cl)c1)cc1cnnn12 (stereo unspecified)	–	–	–	inhibition [3]: 68%
Cn1cncc1C(N)(c1ccc(Cl)cc1)c1ccc2c(c1)c(-c1cccc(Cl)c1)cc1nncn12 (stereo unspecified)	–	–	–	inhibition [5]: 65%
Cn1cncc1C(N)(c1ccc(Cl)cc1)c1ccc2c(c1)c(-c1cccc(Cl)c1)cc1nnnn12 (stereo in doubt; 24)	3.5	–	55	IC50 [6]: 176 nM
Cn1cncc1C(N)(c1ccc(Cl)cc1)c1ccc2c(c1)c(-c1cccc(Cl)c1)cc1nnnn12 (stereo in doubt; 24a)	–	–	> 500	Inhibition [1]: 36%; Inhibition [7]: 55%
Cn1cncc1C(N)(c1ccc(Cl)cc1)c1ccc2c(c1)c(-c1cccc(Cl)c1)cc1nnnn12 (stereo in doubt; 24b) [listing 1 of 2 here]	1.7	–	20	IC50 [6]: 81 nM
Cn1cncc1C(N)(c1ccc(Cl)cc1)c1ccc2c(c1)c(-c1cccc(Cl)c1)cc1nnnn12 (stereo in doubt; 24b) [listing 2 of 2 here]	–	–	–	inhibition (NIH3T3 [4]): inactive
Cn1cncc1C(N)(c1ccc(Cl)cc1)c1ccc2c(c1)c(-c1cccc(Cl)c1)nc1nnnn12 (stereo in doubt; 43)	2.5	–	12	IC50 [6]: 461 nM
Cn1cncc1C(N)(c1ccc(Cl)cc1)c1ccc2c(c1)c(-c1cccc(Cl)c1)nc1nnnn12 (stereo in doubt; 43a) [listing 1 of 2 here]	0.6	–	10	IC50 [6]: > 1000 nM; Inhibition (NIH3T3 [8]): 66%
Cn1cncc1C(N)(c1ccc(Cl)cc1)c1ccc2c(c1)c(-c1cccc(Cl)c1)nc1nnnn12 (stereo in doubt; 43a) [listing 2 of 2 here]	–	–	–	Metabolism (Homo sapiens): 97%
Cn1cncc1C(N)(c1ccc(Cl)cc1)c1ccc2c(c1)c(-c1cccc(Cl)c1)nc1nnnn12 (stereo in doubt; 43b)	22	–	108	–
Cn1cncc1[C@@](N)(c1ccc(Cl)cc1)c1ccc2c(c1)c(-c1cccc(Cl)c1)cc(=O)n2C [TIPIFARNIB]	0.9	–	–	Metabolism (Homo sapiens): 66%; Inhibition (NIH3T3 [9]): 37%
